Experimental data: ChEMBL document CHEMBL3758165, “In vitro interactions between anidulafungin and nonsteroidal anti-inflammatory drugs on biofilms of Candida spp” (2016)

Tests used:
Assay type in all cases: functional
[1] = system: Candida albicans; test: Antibiofilm activity against Candida albicans ATCC 10231 after 48 hrs by XTT reduction assay relative to control; set-up: scale not given: the % may be the effect or the level left
Summary of the method: (§1)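 Biofilms grown on autoclaved PVC disks: 1·10^6 cfu ml-1 cells, adhesion 1.5 h at 37 °C shaking 100 rpm, PBS wash, then 48 h at 37 °C in RPMI 1640 (MOPS, pH 7). Metabolic activity read by XTT–menadione reduction, 2 h at 37 °C, supernatant formazan at 490 nm, relative to drug-free control; triplicate on different days.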

[2] = system: Candida albicans; test: Antibiofilm activity against Candida albicans 17a18 after 48 hrs by XTT reduction assay relative to control; set-up: scale not given: the % may be the effect or the level left; summary of the method: as §1
[3] = system: Candida albicans; test: Antibiofilm activity against Candida albicans ATCC 90028 by two dimensional checkerboard dilution method in presence of aspirin
Summary of the method: (§2)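 Preformed 48 h disk biofilms (RPMI 1640, MOPS pH 7, 37 °C), PBS-washed, exposed 24 h at 37 °C on rocker to two-dimensional checkerboard of anidulafungin plus NSAID in RPMI; NSAID final 0.1 µM to 100 mM. XTT reduction at 490 nm; SMIC = combination giving 50% metabolic reduction versus drug-free control; FIC index calculated; triplicate on different days.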

[4] = system: Candida albicans; test: Antibiofilm activity against Candida albicans ATCC 24433 by two dimensional checkerboard dilution method in presence of aspirin; summary of the method: as §2
[5] = system: Candida albicans; test: Antibiofilm activity against Candida albicans 17a18 by two dimensional checkerboard dilution method in presence of aspirin; summary of the method: as §2
[6] = system: Nakaseomyces glabratus; test: Antibiofilm activity against Candida glabrata 18a10 by two dimensional checkerboard dilution method
Summary of the method: (§3)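 Biofilms grown on sterilized PVC disks: 1·10^6 cfu/ml Candida cells adhered for 1.5 h at 37 °C with shaking, washed with PBS, then matured 48 h at 37 °C in RPMI 1640 (MOPS, pH 7). Preformed biofilms were washed and exposed to drug, alone or in two-dimensional checkerboard combination, in RPMI 1640 for 24 h at 37 °C on a rocker.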

[7] = system: Meyerozyma guilliermondii; test: Antibiofilm activity against Candida guilliermondii a410 by two dimensional checkerboard dilution method; summary of the method: as §3
[8] = system: Nakaseomyces glabratus; test: Antibiofilm activity against Candida glabrata ATCC 15126 assessed as fractional inhibitory concentration by two dimensional checkerboard dilution method in presence of aspirin; summary of the method: as §2
[9] = system: Candida albicans; test: Antibiofilm activity against Candida albicans ATCC 90028 assessed as fractional inhibitory concentration by two dimensional checkerboard dilution method in presence of diclofenac; summary of the method: as §2
[10] = system: Candida albicans; test: Antibiofilm activity against Candida albicans 17a18 assessed as fractional inhibitory concentration by two dimensional checkerboard dilution method in presence of diclofenac; summary of the method: as §2
[11] = system: Nakaseomyces glabratus; test: Antibiofilm activity against Candida glabrata ATCC 15126 by two dimensional checkerboard dilution method in presence of diclofenac; summary of the method: as §2
[12] = system: Meyerozyma guilliermondii; test: Antibiofilm activity against Candida guilliermondii ATCC 6260 assessed as fractional inhibitory concentration by two dimensional checkerboard dilution method in presence of diclofenac; summary of the method: as §2
[13] = system: Meyerozyma guilliermondii; test: Antibiofilm activity against Candida guilliermondii a410 assessed as fractional inhibitory concentration by two dimensional checkerboard dilution method in presence of diclofenac
Summary of the method: (§4)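 Biofilms were grown on PVC disks from 2 ml of a 1·10^6 cfu/ml cell suspension. Adhesion ran 1.5 h at 37 °C with shaking at 100 rpm. Disks were PBS-washed, then matured 48 h at 37 °C in RPMI 1640 (MOPS, pH 7). Biofilms were washed again and given 24 h at 37 °C of anidulafungin/NSAID checkerboard combinations (NSAID final 0.1 µM–100 mM). Read-out was XTT-menadione (2 h, 37 °C, 490 nm). SMIC was defined as 50% reduction versus drug-free control, from which FICI was calculated. Triplicates were run on different days.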

[14] = system: Candida albicans; test: Antibiofilm activity against Candida albicans ATCC 90028 assessed as fractional inhibitory concentration by two dimensional checkerboard dilution method in presence of ibuprofen; summary of the method: as §2
[15] = system: Candida albicans; test: Antibiofilm activity against Candida albicans 17a18 assessed as fractional inhibitory concentration by two dimensional checkerboard dilution method in presence of ibuprofen; summary of the method: as §2
[16] = system: Nakaseomyces glabratus; test: Antibiofilm activity against Candida glabrata 18a10 by two dimensional checkerboard dilution method in presence of ibuprofen; summary of the method: as §2
[17] = system: Nakaseomyces glabratus; test: Antibiofilm activity against Candida glabrata 18a10 assessed as fractional inhibitory concentration by two dimensional checkerboard dilution method in presence of ibuprofen; summary of the method: as §2
[18] = system: Meyerozyma guilliermondii; test: Antibiofilm activity against Candida guilliermondii ATCC 6260 assessed as fractional inhibitory concentration by two dimensional checkerboard dilution method in presence of ibuprofen; summary of the method: as §2
[19] = system: Meyerozyma guilliermondii; test: Antibiofilm activity against Candida guilliermondii a83 by two dimensional checkerboard dilution method in presence of ibuprofen; summary of the method: as §4
[20] = system: Candida albicans; test: Antibiofilm activity against Candida albicans ATCC 90028 by two dimensional checkerboard dilution method in presence of anidulafungin; summary of the method: as §3
[21] = system: Candida albicans; test: Antibiofilm activity against Candida albicans 17a18 by two dimensional checkerboard dilution method in presence of anidulafungin; summary of the method: as §3
[22] = system: Meyerozyma guilliermondii; test: Antibiofilm activity against Candida guilliermondii a410 by two dimensional checkerboard dilution method in presence of anidulafungin; summary of the method: as §3
[23] = system: Nakaseomyces glabratus; test: Antibiofilm activity against Candida glabrata 18a10 assessed as fractional inhibitory concentration by two dimensional checkerboard dilution method in presence of anidulafungin
Summary of the method: (§5)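 Biofilms grown on PVC disks: 1·10^6 cfu/ml in RPMI 1640 (MOPS, pH 7), 1.5 h adhesion at 37 °C with shaking, PBS wash, 48 h maturation at 37 °C. Preformed biofilms exposed 24 h at 37 °C to anidulafungin/NSAID checkerboard combinations in RPMI. XTT-menadione reduction read at 490 nm. SMIC = 50% metabolic reduction versus drug-free control. Triplicate runs on different days; FIC index calculated.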

[24] = system: Meyerozyma guilliermondii; test: Potentiation of anidulafungin-induced antibiofilm activity against Candida guilliermondii a83 assessed as anidulafungin-fractional inhibitory concentration index by two dimensional checkerboard dilution method; summary of the method: as §5
[25] = system: Meyerozyma guilliermondii; test: Potentiation of anidulafungin-induced antibiofilm activity against Candida guilliermondii a410 assessed as anidulafungin-fractional inhibitory concentration index by two dimensional checkerboard dilution method; summary of the method: as §5
[26] = system: Nakaseomyces glabratus; test: Antibiofilm activity against Candida glabrata 18a10 at 0.1 uM to 100 mM after 48 hrs by XTT reduction assay relative to control; set-up: scale not given: the % may be the effect or the level left; summary of the method: as §3
[27] = system: Candida albicans; test: Antibiofilm activity against Candida albicans ATCC 10231 at 0.1 uM to 100 mM after 48 hrs by XTT reduction assay relative to control; set-up: scale not given: the % may be the effect or the level left; summary of the method: as §3
[28] = system: Candida albicans; test: Potentiation of anidulafungin-induced antibiofilm activity against Candida albicans ATCC 24433 at 0.1 uM to 100 mM after 48 hrs by XTT reduction assay relative to control; set-up: scale not given: the % may be the effect or the level left; summary of the method: as §3
[29] = system: Candida albicans; test: Antibiofilm activity against Candida albicans ATCC 90028 at 1 mM after 24 hrs by XTT reduction assay relative to control; set-up: scale not given: the % may be the effect or the level left; summary of the method: as §3
[30] = system: Meyerozyma guilliermondii; test: Antibiofilm activity against Candida guilliermondii a410 at 0.1 uM to 100 mM after 48 hrs by XTT reduction assay relative to control; set-up: scale not given: the % may be the effect or the level left; summary of the method: as §3
[31] = system: Candida albicans; test: Antibiofilm activity against Candida albicans ATCC 24433 at 0.1 uM to 100 mM after 48 hrs by XTT reduction assay relative to control; set-up: scale not given: the % may be the effect or the level left; summary of the method: as §3
[32] = system: Meyerozyma guilliermondii; test: Antibiofilm activity against Candida guilliermondii ATCC 6260 at 0.2 mM after 24 hrs by XTT reduction assay relative to control; set-up: scale not given: the % may be the effect or the level left; summary of the method: as §3

Row | MIC [6] | MIC [7] | MIC [20] | MIC [21] | MIC [22] | SMILES | Ratio [23] | fractional inhibitory concentration index (FICI) [24] | fractional inhibitory concentration index (FICI) [25] | Activity [26] | Activity [27] | Activity [28] | Activity [29] | Activity [31] | other results
1 | 200 µM | 1000 µM | 10 µM | 10 µM | 100 µM | CC(=O)Oc1ccccc1C(=O)O [ASPIRIN] | 0.05 | 0.1 | 0.15 | 32.32% | 49.21% | 56.14% | 44.72% | – | –
2 | 100000 µM | 100000 µM | 5000 µM | 5000 µM | 40000 µM | O=C([O-])Cc1ccccc1Nc1c(Cl)cccc1Cl.[Na+] [DICLOFENAC SODIUM] | 0.2 | 0.3 | 0.45 | 44.54% | 53.57% | 65.24% | – | 50.25% | Activity [30]: 58.69%
3 | 200 µM | 200 µM | 1000 µM | 50 µM | 20 µM | CC(C)Cc1ccc(C(C)C(=O)O)cc1 (configuration not stated) [IBUPROFEN] | 0.2 | 0.25 | 0.3 | 53.44% | – | 60.14% | 25.62% | 22.45% | Activity [32]: 64.43%

Row | SMILES | MIC [6] | MIC [7] | MIC [20] | MIC [21] | MIC [22] | Ratio [23] | fractional inhibitory concentration index (FICI) [24] | fractional inhibitory concentration index (FICI) [25] | Activity [26] | Activity [27] | Activity [28] | Activity [29] | Activity [31] | other results
4 | CCCCCOc1ccc(-c2ccc(-c3ccc(C(=O)N[C@@H]4C[C@@H](O)[C@@H](O)NC(=O)[C@@H]5[C@@H](O)[C@@H](C)CN5C(=O)[C@H]([C@@H](C)O)NC(=O)[C@H]([C@H](O)[C@@H](O)c5ccc(O)cc5)NC(=O)[C@@H]5C[C@@H](O)CN5C(=O)[C@H]([C@H](C)O)NC4=O)cc3)cc2)cc1 | 2 µg/mL | 2 µg/mL | – | – | – | – | – | – | – | – | – | – | – | Activity [1]: 33.98%; Activity [2]: 29.31%; MIC [3]: 0.1 µg/mL; MIC [4]: 0.1 µg/mL; MIC [5]: 0.1 µg/mL; Ratio [8]: 0.05; Ratio [9]: 0.05; Ratio [10]: 0.05; MIC [11]: 0.2 µg/mL; Ratio [12]: 0.05; Ratio [13]: 0.05; Ratio [14]: 0.2; Ratio [15]: 0.2; MIC [16]: 0.1 µg/mL; Ratio [17]: 0.05; Ratio [18]: 0.2; MIC [19]: 0.1 µg/mL
